Results: ChEMBL document CHEMBL3576792, “Enhancement of antibiotic activity against multidrug-resistant bacteria by the efflux pump inhibitor 3,4-dibromopyrrole-2,5-dione isolated from a Pseudoalteromonas sp” (J Nat Prod, 2015)
In brackets after ≈: the same amount, converted by molar mass. Activity calls are given as the source filed them. No cut-off for these calls is given here.

What was measured:
Escherichia coli [1] = assay: Potentiation of chloramphenicol-induced antibacterial activity Escherichia coli transformed with plasmid carrying MG1655 deltaBC/pABM assessed as chloramphenicol MIC by p-iodonitrotetrazolium chloride colorimetric assay; type: functional
Procedure, shortened: (§1)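 Checkerboard microdilution in Mueller-Hinton broth: two-fold dilutions of antibiotic crossed with dilutions of test compound above, at and below their MICs. Growth was read by INT colorimetric assay, with MIC as the lowest concentration showing no visible growth. FICs and FIC index were derived from these MICs. ΔBC/pABM and ΔBC/pXYM strains were grown with 100 μg/mL ampicillin and 1 mM IPTG.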

Escherichia coli [2] = assay: Effect on intracellular H33342 accumulation in Escherichia coli AG100A delta acrAB mutant at 0.06 ug/ml after 60 mins by accumulation assay; type: functional
Procedure, shortened: (§2)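 Cells grown in Luria broth at 37 °C, 200 rpm to OD600 1.0, then washed twice in PBS and diluted in glucose-free PBS to OD600 0.3. H33342 was used at 2.5 μM with 22 mM glucose at 37 °C and allowed to accumulate for ~30 min. Compound was then added and fluorescence (Ex 350/Em 460 nm) followed for 60 min. Values are the mean RFU of the final 4 min, after media-plus-compound background was subtracted. Run in duplicate, n = 8.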

Escherichia coli [3] = assay: Potentiation of erythromycin-induced antibacterial activity Escherichia coli transformed with plasmid carrying MG1655 deltaBC/pXYM assessed as erythromycin MIC by p-iodonitrotetrazolium chloride colorimetric assay; type: functional; procedure, shortened: as §1
Escherichia coli [4] = assay: (§3) Inhibition of AcrAB-TolC pump in Escherichia coli AG100 assessed as increase in intracellular H33342 fluorescence after 60 mins by efflux inhibition assay; type: cell-based
Procedure, shortened: (§4)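 AG100 (wild-type K-12) or AG100A (ΔacrAB) cells were grown in Luria broth at 37 °C and 200 rpm to OD600 1.0, PBS-washed and diluted to OD600 0.3. Cells took up 2.5 μM Hoechst 33342 with 22 mM glucose at 37 °C for about 30 min, then compound (0.06–64 μg/mL) or PAβN (15.6 μg/mL) was added. Fluorescence (Ex 350/Em 460 nm) was followed for 60 min and corrected for background. The last four time points were compared to dye-only control by ANOVA with Dunnett's test, run in duplicate.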

[5] = as §3; type: cell-based; details: AG100, 1 h; procedure, shortened: as §4
Escherichia coli [6] = assay: Potentiation of erythromycin-induced antibacterial activity Escherichia coli transformed with plasmid carrying MG1655 deltaBC/pXYM by p-iodonitrotetrazolium chloride colorimetric assay; type: functional
Escherichia coli [7] = assay: Potentiation of kanamycin-induced antibacterial activity Escherichia coli transformed with plasmid carrying MG1655 deltaBC/pXYM by p-iodonitrotetrazolium chloride colorimetric assay; type: functional
Escherichia coli [8] = assay: Potentiation of levofloxacin-induced antibacterial activity Escherichia coli AG102 overexpressing AcrAB-TolC MIC by p-iodonitrotetrazolium chloride colorimetric assay; type: functional
Escherichia coli [9] = assay: Potentiation of erythromycin-induced antibacterial activity Escherichia coli transformed with plasmid carrying MG1655 deltaBC/pABM by p-iodonitrotetrazolium chloride colorimetric assay; type: functional
Escherichia coli K-12 [10] = assay: Inhibition of AcrAB-TolC pump in Escherichia coli K-12 AG100 assessed as […] at 16 ug/ml after 60 mins by accumulation assay
Procedure, shortened: (§5)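 AG100 (wild-type K-12) or AG100A (ΔacrAB) grown in Luria broth at 37 °C and 200 rpm to OD600 1.0, PBS-washed, diluted to OD600 0.3. Cells given 2.5 μM H33342 with 22 mM glucose at 37 °C for ~30 min until stable, then compound (0.06–64 μg/mL) added. Fluorescence (Ex 350/Em 460) read for 60 min, background subtracted. Final 4 time points averaged; one-way ANOVA/Dunnett vs Hoechst-only; n = 8.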

Escherichia coli [11] = assay: Effect on intracellular H33342 accumulation in Escherichia coli AG100A delta acrAB mutant at 4 ug/ml after 60 mins by accumulation assay; type: functional; procedure, shortened: as §5
Escherichia coli K-12 [12] = assay: Inhibition of AcrAB-TolC pump in Escherichia coli K-12 AG100 assessed as increase in H33342 accumulation at 64 ug/ml after 60 mins by accumulation assay
Escherichia coli [13] = assay: Potentiation of chloramphenicol-induced antibacterial activity Escherichia coli AG102 overexpressing AcrAB-TolC by p-iodonitrotetrazolium chloride colorimetric assay; type: functional
Escherichia coli [14] = assay: Effect on intracellular H33342 accumulation in Escherichia coli AG100A delta acrAB mutant at 64 ug/ml after 60 mins by accumulation assay; type: functional; procedure, shortened: as §2
Escherichia coli [15] = assay: Potentiation of tetracycline-induced antibacterial activity Escherichia coli AG102 overexpressing AcrAB-TolC assessed as tetracycline MIC by p-iodonitrotetrazolium chloride colorimetric assay; type: functional; procedure, shortened: as §1
Escherichia coli [16] = assay: Potentiation of oxacillin-induced antibacterial activity Escherichia coli transformed with plasmid carrying MG1655 deltaBC/pXYM by p-iodonitrotetrazolium chloride colorimetric assay; type: functional
Escherichia coli K-12 [17] = assay: Inhibition of AcrAB-TolC pump in Escherichia coli K-12 AG100 assessed as increase in intracellular H33342 fluorescence at 1 ug/ml after 60 mins by efflux inhibition assay; type: cell-based; procedure, shortened: as §4
Escherichia coli [18] = assay: Potentiation of levofloxacin-induced antibacterial activity Escherichia coli transformed with plasmid carrying MG1655 deltaBC/pXYM assessed as levofloxacin MIC by p-iodonitrotetrazolium chloride colorimetric assay; type: functional; procedure, shortened: as §1
Escherichia coli [19] = assay: Potentiation of ciprofloxacin-induced antibacterial activity Escherichia coli transformed with plasmid carrying MG1655 deltaBC/pABM assessed as ciprofloxacin MIC by p-iodonitrotetrazolium chloride colorimetric assay; type: functional; procedure, shortened: as §1
Escherichia coli [20] = assay: Effect on intracellular H33342 accumulation in Escherichia coli AG100A after 60 mins by efflux inhibition assay; type: functional, organism-based; procedure, shortened: as §4
Escherichia coli [21] = assay: Effect on intracellular H33342 accumulation in Escherichia coli AG100A delta acrAB mutant at 0.25 ug/ml after 60 mins by accumulation assay; type: functional
Procedure, shortened: (§6)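 Cells grown in Luria broth at 37 °C, 200 rpm to OD600 1.0, washed twice in PBS and diluted in glucose-free PBS to OD600 0.3. Cells were given 2.5 μM H33342 with 22 mM glucose at 37 °C for ~30 min until stable, then compound added (0.06–64 μg/mL). Fluorescence (Ex 350/Em 460 nm) was read for 60 min, background subtracted, and the final 4 min averaged (n = 8).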

Escherichia coli [22] = assay: Potentiation of piperacillin-induced antibacterial activity Escherichia coli transformed with plasmid carrying MG1655 deltaBC/pABM by p-iodonitrotetrazolium chloride colorimetric assay; type: functional, organism-based; procedure, shortened: as §1
Escherichia coli [23] = assay: Potentiation of chloramphenicol-induced antibacterial activity Escherichia coli transformed with plasmid carrying MG1655 deltaBC/pABM by p-iodonitrotetrazolium chloride colorimetric assay; type: functional
Escherichia coli [24] = assay: Potentiation of tetracycline-induced antibacterial activity Escherichia coli AG102 overexpressing AcrAB-TolC by p-iodonitrotetrazolium chloride colorimetric assay; type: functional
Escherichia coli K-12 [25] = assay: Inhibition of AcrAB-TolC pump in Escherichia coli K-12 AG100 assessed as […] at 0.25 ug/ml after 60 mins by accumulation assay; procedure, shortened: as §6
Escherichia coli [26] = assay: Potentiation of piperacillin-induced antibacterial activity Escherichia coli AG102 overexpressing AcrAB-TolC assessed as piperacillin MIC by p-iodonitrotetrazolium chloride colorimetric assay; type: functional; procedure, shortened: as §1

Compound: O=C1NC(=O)C(Br)=C1Br
- MIC (Escherichia coli [1]): 128 µg/mL
- RFU (Escherichia coli [2]): 1020
- MIC (Escherichia coli [3]): 32 µg/mL
- inhibition (Escherichia coli [4]): Dose-dependent effect
- IC50 [5]: 0.79 µg/mL (≈ 3.1 µM)
- fractional inhibitory concentration index (FICI) (Escherichia coli [6]): 0.31
- fractional inhibitory concentration index (FICI) (Escherichia coli [7]): 0.75
- fractional inhibitory concentration index (FICI) (Escherichia coli [8]): 0.36
- fractional inhibitory concentration index (FICI) (Escherichia coli [9]): 0.19
- RFU (Escherichia coli K-12 [10]): 1170
- RFU (Escherichia coli [11]): 1200
- RFU (Escherichia coli K-12 [12]): 1200
- fractional inhibitory concentration index (FICI) (Escherichia coli [13]): 0.5
- RFU (Escherichia coli [14]): 1090
- MIC (Escherichia coli [15]): 64 µg/mL
- fractional inhibitory concentration index (FICI) (Escherichia coli [16]): 0.27
- RFU (Escherichia coli K-12 [17]): -247
- MIC (Escherichia coli [18]): 32 µg/mL
- MIC (Escherichia coli [19]): 64 µg/mL
- inhibition (Escherichia coli [20]): inactive
- RFU (Escherichia coli [21]): 1000
- fractional inhibitory concentration index (FICI) (Escherichia coli [22]): inactive
- fractional inhibitory concentration index (FICI) (Escherichia coli [23]): 0.75
- fractional inhibitory concentration index (FICI) (Escherichia coli [24]): 0.31
- RFU (Escherichia coli K-12 [25]): 796
- MIC (Escherichia coli [26]): 32 µg/mL
